Laboratory results as given in ChEMBL document CHEMBL1649428, “An ABC transporter of Streptococcus pneumoniae involved in susceptibility to vancoresmycin and bacitracin” (2009).
In brackets after ≈: the same amount, converted by molar mass. Bridge positions count the residues as written; N and C are the ends. Square brackets hold non-standard residues; d marks the D form. Peptide text beside a SMILES is read from it. * marks the point of attachment. Ileψ(thiazoline)Cys = CC[C@H](C)[C@H](N)C1=N[C@H](C(=O)*)CS1; dOrn = NCCC[C@@H](N)C(=O)O

Key:
Format in all cases: functional
Streptococcus pneumoniae [1] = test: Antimicrobial activity against Streptococcus pneumoniae R6 transformed with DNA containing spr0813 C1744T::aphIII mutant gene selected after kanamycin exposure by agar dilution method
Outline: (§1)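 Agar dilution MIC against the strain. Vancoresmycin was tested at 0.3 to 0.8 μg/ml in 0.05 μg/ml steps, diluted from a 0.5 mg/ml methanol stock kept at −20°C. Bacitracin was tested at 0.5 to 6 μg/ml in 0.2 μg/ml steps. Pneumococci are routinely grown at 37°C. MIC is the mean of three independent experiments.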

Streptococcus pneumoniae [2] = test: Antimicrobial activity against Streptococcus pneumoniae R6 transformed with DNA containing spr0813 C1744T mutant gene selected after vancoresmycin exposure by agar dilution method; outline: as §1
Streptococcus pneumoniae [3] = test: Antimicrobial activity against kanamycin-resistant and spr0811-spr0813::aphIII deficient Streptococcus pneumoniae R6 by agar dilution method; outline: as §1
Streptococcus pneumoniae [4] = test: Antimicrobial activity against copY and cyl deficient Streptococcus pneumoniae VarF mutant by agar dilution method
Streptococcus pneumoniae [5] = test: Antimicrobial activity against Streptococcus pneumoniae R6 by agar dilution method; outline: as §1
Streptococcus pneumoniae [6] = test: Antimicrobial activity against copY and cyl deficient Streptococcus pneumoniae VarA mutant by agar dilution method
Streptococcus pneumoniae [7] = test: Antimicrobial activity against kanamycin-resistant and spr0811-spr0813::aphIII deficient Streptococcus pneumoniae VarG by agar dilution method; outline: as §1
Streptococcus pneumoniae [8] = test: Antimicrobial activity against Streptococcus pneumoniae R6 transformed with DNA containing spr0813 C1744T mutant gene selected after drug exposure by agar dilution method; outline: as §1
Streptococcus pneumoniae [9] = test: Antimicrobial activity against copY and cyl deficient Streptococcus pneumoniae VarE mutant by agar dilution method
Streptococcus pneumoniae [10] = test: Antimicrobial activity against Streptococcus pneumoniae VarG transformed with spr0813 C1744T mutant gene by agar dilution method; outline: as §1

SMILES	MIC (Streptococcus pneumoniae [1])	MIC (Streptococcus pneumoniae [2])	MIC (Streptococcus pneumoniae [3])	MIC (Streptococcus pneumoniae [4])	MIC (Streptococcus pneumoniae [5])	MIC (Streptococcus pneumoniae [6])	MIC (Streptococcus pneumoniae [7])	MIC (Streptococcus pneumoniae [8])	MIC (Streptococcus pneumoniae [9])	MIC (Streptococcus pneumoniae [10])
CC[C@H](C)[C@H](N)C1=N[C@H](C(=O)N[C@@H](CC(C)C)C(=O)N[C@H](CCC(=O)O)C(=O)N[C@H](C(=O)N[C@H]2CCCCNC(=O)[C@H](CC(N)=O)NC(=O)[C@@H](CC(=O)O)NC(=O)[C@H](Cc3cnc[nH]3)NC(=O)[C@@H](Cc3ccccc3)NC(=O)[C@H]([C@@H](C)CC)NC(=O)[C@@H](CCCN)NC2=O)[C@@H](C)CC)CS1 [BACITRACIN] ({Ileψ(thiazoline)Cys}-L[dE]IK[dOrn]I[dF]H[dD]N; lactam 4-C)	1 µg/mL (≈ 0.703 µM)	1 µg/mL (≈ 0.703 µM)	1 µg/mL (≈ 0.703 µM)	5.2 µg/mL (≈ 3.65 µM)	4.8 µg/mL (≈ 3.37 µM)	5.2 µg/mL (≈ 3.65 µM)	1 µg/mL (≈ 0.703 µM)	1 µg/mL (≈ 0.703 µM)	5.2 µg/mL (≈ 3.65 µM)	1 µg/mL (≈ 0.703 µM)
C/C(=C\CC(O)CC(O)CCC(C)C(O)C(C)C(O)CCCC(O)C(C)C(O)/C(C)=C/C(C)C(=O)/C(C)=C/C(O)C(O)CC(O)CC(OC1OC(C)C(O)C(N)C1O)C(C)CCC(O)CC(O)CCC(C)C(O)C(C)C(O)C(C)C)C(=O)C1=C(O)/C(=C/C(C)C)N(C)C1=O (centres undefined) [VANCORESMYCIN]	0.5 µg/mL (≈ 0.372 µM)		0.4 µg/mL (≈ 0.298 µM)	0.65 µg/mL (≈ 0.484 µM)	0.4 µg/mL (≈ 0.298 µM)	0.7 µg/mL (≈ 0.521 µM)	0.4 µg/mL (≈ 0.298 µM)	0.5 µg/mL (≈ 0.372 µM)	0.7 µg/mL (≈ 0.521 µM)	0.5 µg/mL (≈ 0.372 µM)
